SIAE primary = blocks human sialic acid acetylesterase; inhibition, % at 9.66 µM; hit rate 0.69% among 370,000; SIAE FP-Rh probe binding, fluorescence polarization;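 active means inhibition above a cutoff: mean of compounds within the control limits plus 3 SD of those, cut at about 17% in these data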;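 further: 0% = plate median of compound wells and 100% = probe without SIAE protein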
mABHD4 FP = inhibitors of mouse ABHD4; hit rate 0.54% among 370,000; inhibition, % at 8.92 µM; AID 720543; purified mABHD4, FP-Rh probe fluorescence polarization; Q8VD66;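 active means inhibition exceeding the mean over every tested compound plus 3 SD, cut at about 30% in these data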;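 further: 0% = plate median of compound wells and 100% = S159A mutant with DMSO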
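Test system: mABHD4 protein; Read-out basis: % inhibition; Incubation: 45 min + 60 min at 25 °C; Repeats: single replicate; Technique: fluorescence polarization with parallel and perpendicular emission, 525/598 nm; Compound: 8.92 µM, single dose; Benchmarks: full inhibition S159A mutant plus DMSO, zero as sample-well median.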
HTRA1 inh = inhibitors of human serine peptidase HTRA1; hit rate 0.5% among 340,000; recombinant HTRA1, FP-rhodamine activity-based probe, fluorescence polarization; AID 504803; inhibition, % at 5.96 µM; in the data active means inhibition above about 36%;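 further: 0% = enzyme with DMSO and 100% = wells lacking enzyme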
TCR CD3 inh = blocks the human TCR-CD3 interaction; TAMRA-labeled TCR probe fluorescence, biochemical; AID 651800; hit rate 0.37% among 360,000; inhibition, % at 9.4 µM; in the data active means inhibition above about 19%;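 further: recombinant mutant TCR 2C K166C tagged with TAMRA read by polarization; 0% = receptor in buffer alone and 100% = receptor with positive control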
PRMT1 FP inh = inhibitors of human PRMT1 | Q99873 | recombinant PRMT1, activity-based probe fluorescence polarization | inhibition, % at 2.79 µM | hit rate 1.3% among 370,000 | AID 652257;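 active means inhibition above about 21% made by adding two undisclosed values, limit read from the data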
mABHD4 conf = confirmation of mouse ABHD4 inhibitors; shares compounds with mABHD4 FP; purified mABHD4, FP-Rh probe fluorescence polarization; inhibition, % at 8.92 µM; hit rate 55% among 1,800; AID 720658;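 active means mean inhibition across replicates above the hit cutoff set in the primary screen, cut at about 30% in these data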;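 further: 0% = wild-type ABHD4 with DMSO and 100% = catalytically dead S159A mutant with DMSO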
Active calls of the source: *; x = no result given. This is a sample that favours compounds with a hit; in the whole collection about 2.7% have one here.

SMILES	SIAE primary	mABHD4 FP	HTRA1 inh	TCR CD3 inh	PRMT1 FP inh	mABHD4 conf
CC(C)(C)NC(=O)CCN1CCOCC1	4	-5	3	-1	1	x
CCCNC(=O)Cn1c(-c2ccc(F)cc2)cc(C(=O)OCC)c1C	5	0	1	2	-2	x
CCC(=O)NC1=C(Cl)C(=O)C(NC(=O)CC)=C(Cl)C1=O	7	34*	7	-3	90*	40*
CCCN1CCCCC(NC(=O)c2ccc(Cl)cc2Cl)C1=O (stereo not given)	0	-3	x	6	-5	x
COCC(=O)NCc1ccc2c(c1)cc(C)n2C	-1	18	-2	14	6	x
Cc1ccc(NC(=S)NNc2ncc(C(F)(F)F)cc2Cl)c(C)c1	-6	14	12	-4	0	x
O=C(O)c1cc([N+](=O)[O-])c(NCCC2=CCCCC2)c([N+](=O)[O-])c1	6	55*	-6	0	1	66*
O=C(O)c1ccc(/C=N/n2cc(-c3ccccc3)[nH]c2=S)cc1	5	-3	7	5	10	x
CN=CC1=C(O)c2ccccc2C1=O	10	0	3	-9	-1	x
CC(C)[C@@H]1CC[C@@H](C)C[C@H]1OC[B-](F)(F)F	8	43*	x	-6	-7	47*
C(=NNc1ccc2ccccc2n1)c1ccccn1	7	44*	x	-5	-1	12
COCCN(C(=O)C1=COCCO1)c1c(N)n(CC(C)C)c(=O)[nH]c1=O	5	-5	1	-11	7	x
Brc1ccc(-n2cnc(-c3ccccc3)c2)cc1	-3	-8	-17	-4	4	x
O=C(NCCO)c1cc2ccccc2cc1O	5	4	5	2	-3	x
CCOC(=O)C1=C(C)NC2=C(C(=O)c3ccccc32)C1c1ccc(O)cc1 (stereo not given)	5	43*	22	-8	9	49*
Cc1cc(Cl)c(S(=O)(=O)Nc2ccc3c(c2)OCO3)cc1OCC(=O)NC1CCCCC1	-2	30*	-14	0	3	3
C/C(CC(=O)Nc1ccccn1)=N\NC(=O)c1ccc2ccccc2c1	-3	-4	-18	-2	-1	x
c1ccc(-c2csc(Nc3ccc4c(c3)OCO4)n2)cc1	10	31*	x	1	2	27
Nc1ccc(O)cc1C(=O)OCC(=O)C12CC3CC(CC(C3)C1)C2	7	52*	26	-6	13	35*
CC(C)Oc1ccc(/C(O)=C2/C(=O)C(=O)N(CCN3CCNCC3)C2c2cccc([N+](=O)[O-])c2)cc1 (stereo not given)	-2	4	7	-3	3	x
Cc1ccc(F)c(S(=O)(=O)NC(=O)C2(C)CCN2C(=O)Cc2ccc(-c3ccccc3)cc2)c1 (stereo not given)	5	-6	x	5	-1	x
Cc1ccccc1NC(=O)Cc1nc(COC(=O)c2cc([N+](=O)[O-])ccc2NCCO)cs1	-6	40*	-17	-10	0	19
CCN(CC)S(=O)(=O)c1ccc2c(c1)NC(=O)C1CCCN21 (stereo not given)	-8	31*	-7	-9	5	44*
CCc1cccc(C)c1NC(=O)COC(=O)c1c2c(nc3ccccc13)/C(=C\c1cccs1)CCC2	-3	-17	-36	9	-3	x
Cc1nc(SCC(=O)Nc2ccccc2Cl)c2c(C)c(C)sc2n1	-1	-3	-4	-2	2	x
SMILES	SIAE primary	mABHD4 FP	HTRA1 inh	TCR CD3 inh	PRMT1 FP inh	mABHD4 conf
CCCCN(C)c1c(C)nc2ccc(C(=O)Nc3cc(-c4ccccc4)ccc3OC)cn12	4	40*	x	8	3	56*
CC(=O)Nc1ccc(C=NNc2ccc(S(=O)(=O)Nc3ccccc3C(=O)O)cc2[N+](=O)[O-])cc1	-3	55*	35	-5	11	77*
Cc1ccc(-n2nc(C)c3c2OC(N)=C(C#N)C3c2ccco2)cc1 (stereo not given)	14	41*	8	-2	6	20
O=C(Nc1ccccc1Cl)C(Cl)C(=O)c1ccccc1 (stereo not given)	-3	-4	-3	2	-2	x
Cc1ccc(C(=O)O)cc1-c1ccc(/C=C2/NC(=O)N(c3ccccc3)C2=O)o1	-1	46*	-5	10	20	30*
O=C(Nc1ccc([N+](=O)[O-])cc1)C(=O)Nc1cccc(C(=O)O)c1	-2	30*	0	-1	1	26

Bioassay records: PubChem BioAssay, The Scripps Research Institute Molecular Screening Center
